Laboratory results as given in PubChem BioAssay AID1229 (Sanford-Burnham Center for Chemical Genomics, 2008).
Screen size: about 190,000 compounds; about 10 (0.005%) were called active. This is one part of a sample in which actives are shown more often than they occur. Values without a mark were called inactive.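 The calls were made as follows: active = diaphorase activity raised at least twofold by the compound at 20 µM; inactive = activation factor below 2.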

Experiment: compounds boosting diaphorase resazurin reduction – biochemical, uHTS, resorufin fluorescence, counter-screen for diaphorase-coupled primary assays, primary screen (AID 1229)
Settings: Diaphorase/resazurin coupled assay, 16 min, at 20 µM, hits give high values, 1 = vehicle wells, 0 = NADH-free wells
In short: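 Assay system: Purified diaphorase enzyme from Clostridium kluyveri | Amount: Enzyme 0.07 U/mL final | Dosing: Compound 20 µM once, DMSO 1% | Timing: 16 min reaction at room temperature | Detection: Fluorescence, excitation 544 nm and emission 590 nm | Evaluation: Higher resorufin formation from activation or reduction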

SMILES | activation factor
Cc1cc(NC(=O)CSc2nc3ccccc3n2CC(C)C)no1 | 0.8
COc1cccc(CNC(=O)c2n[nH]c3ccccc23)c1 | 1
Cc1cccc2cc3c(N)c(C(=O)N4CCCc5ccccc54)sc3nc12 | 0.8
Cc1cccc(C(=O)OCC(=O)NCC(C)C)c1O | 0.9
Cc1cccc(NC(=O)Nc2ccc3c(c2)OCO3)n1 | 0.8
Cc1nc([N+](=O)[O-])cn1CC(=O)Nc1ccc2c(c1)OCO2 | 0.9
Cc1cc(C)nc(SCC(=O)N(C)C)n1 | 1
CCCOc1ccc(NC(=O)CC2C(=O)N(C)C(=S)N2Cc2ccc3c(c2)OCO3)cc1 (stereo unspecified) | 0.8
COc1ccc(Br)cc1/C=N/Nc1ccc(Cl)c(C(=O)O)c1 | 0.9
CCOC(=O)C(C)Sc1nnc(CSc2nc3nc(C)cc(C)n3n2)o1 (stereo unspecified) | 1
O=[N+]([O-])c1ccccc1SNc1ccccn1 | 0.8
COCC1CCCN(Cc2cn[nH]c2-c2cc3ccccc3o2)C1 (stereo unspecified) | 0.9
COc1ccc(C(=O)O/N=C(\N)Cc2ccc(Cl)cc2Cl)cc1OC | 1
CC(=O)NCCn1c(SCC(=O)Nc2ccc(C)cc2)nc2ccccc2c1=O | 0.9
O=C1NC2(CCCCCC2)C(=O)N1CCS(=O)(=O)Oc1ccccc1 | 1
O=C(/C(=C/c1cccc(Cl)c1)c1nc2ccccc2[nH]1)c1ccccc1 | 0.9
CCCNCc1cc(OCC)c(OCC(=O)Nc2ccccc2)cc1Br | 0.9
CCCCn1nc(C(=O)Nc2ccc(S(=O)(=O)Nc3ncccn3)cc2)c2ccccc2c1=O | 0.9
COc1ccc(NS(=O)(=O)c2cc(NC(=O)C3CCCCC3)ccc2N2CCOCC2)cc1 | 1.1
Cc1ccc(NC(=S)N(CCCN2CCCC2)Cc2cccn2Cc2ccc(Cl)cc2)cc1 | 1
Cc1ccc(NN=Nc2nc3c([nH]2)c(=O)n(C)c(=O)n3C)cc1 | 0.6
CO/N=C(\N)c1ccc([N+](=O)[O-])cc1 | 0.9
COc1ccc([N+](=O)[O-])cc1NC(=O)c1ccc(N(Cc2ccccc2C)S(C)(=O)=O)cc1 | 0.9
Cn1cnnc1SCc1nnc(-c2ccccc2Br)o1 | 1
COC(=O)N/N=C/c1ccc(-c2ccc(Cl)c(Cl)c2)o1 | 0.9
O=C(Nc1ccc2c(c1)OCO2)c1sc2cc(Cl)ccc2c1Cl | 1

SMILES | activation factor
CN1C=CC=C/C1=C1\SC(=S)N(Cc2ccccc2)C1=O | 1
O=C1c2ccccc2C(=O)N1CCC(O)C[N+](=O)[O-] (stereo unspecified) | 1
O=C(C1CC1)N1N=C2CCCCC2C1(O)C(F)(F)F (stereo unspecified) | 0.9
NC(N)=N/N=C/c1ccc(OCc2ccc(Cl)cc2Cl)cc1 | 2.2 (active)
Cc1cc(C)n(Cc2cnc(N3CCOCC3)s2)n1 | 1
COC(=O)C1=NNC2(c3ccc(C)cc3)C(=O)N(c3cccc(C)c3C)C(=O)C12 (stereo unspecified) | 0.9
CN(C(=O)CSc1nnc(-c2n[nH]c3ccccc23)o1)c1ccccc1 | 0.8
COc1cc(NC(=O)CSc2nnc3ccc(-c4ccncc4)nn23)cc(OC)c1 | 0.8
CCn1cc(-c2cc(C(=O)O)on2)c(C)n1 | 0.9
CC(C)CCN1CCN(Cc2ccc(C(F)(F)F)cc2)CC1CCO (stereo unspecified) | 1
Cc1cccc(-n2c(=O)c3c(C)c(C)sc3n(CC(N)=O)c2=O)c1 | 1.1
CC1CCCCC1NC(=O)/C(C#N)=C/C=C/c1ccccc1[N+](=O)[O-] (stereo unspecified) | 0.8
COc1ccc(OC)c(S(=O)(=O)NCCC(C)C)c1 | 1.1
Cc1cc(C)cc(OCC(=O)NCc2cc(C)nc3ccccc23)c1 | 1
O=C(NCCCn1ccnc1)c1cc(-c2ccccc2)on1 | 1
Cc1ccc(S(=O)(=O)Cc2cc(-c3ccc(Cl)cc3)no2)cc1 | 0.8
Cc1cc(C(=O)NNC(=S)NC(C)c2ccccc2)cs1 (stereo unspecified) | 1
CSc1cc(C)[nH]c(=O)n1 | 0.9
CC(C)Oc1c(Br)cc(Br)cc1/C=N/NC(N)=S | 1
S=C(Cc1ccc(Cl)cc1)N1CCOCC1 | 1
COCCN1C(=O)N[C@@H](c2ccccc2)C(C(=O)OC)=C1C | 1
CCCN(CC(=O)Nc1ccc(OC)c(OC)c1)CC(=O)Nc1ccc(F)c(F)c1F | 0.9
O=C(C1=C[C@H](c2coc3ccccc3c2=O)C[C@H](OCc2ccc(CO)cc2)O1)N1CCOCC1 | 0.8
Cc1ccc(/C(N)=N/OC(=O)COc2ccc(Cl)c(C)c2)cc1 | 0.9
COc1ccc(N2CCN(C(=O)/C(C#N)=C/c3ccccc3)CC2)cc1 | 1
CC(C)(C)CC(C)(C)NCC(O)COCCOc1ccc(Br)cc1 (stereo unspecified) | 0.9

SMILES | activation factor
Fc1cc(Br)ccc1NC(=S)Nc1cccnc1 | 1
CNC(=O)COc1ccc(S(=O)(=O)Nc2ccccc2)cc1 | 0.8
CONc1nc2nonc2nc1NOC | 0.9
CCOc1ccc(NS(=O)(=O)c2cc(C)c(C)cc2C)cc1 | 0.8
O=C(/C=C/c1ccc2c(c1)OCO2)NCc1cn2cc(Cl)ccc2n1 | 1.1
O=C(NCc1ccccc1)C1=C[C@@H](c2ccc(C(F)(F)F)cc2)C[C@@H](OCc2ccc(CO)cc2)O1 | 0.6
Cc1cccc(-n2c(Cc3cc(=O)[nH]c(=O)[nH]3)nnc2SCC(=O)Nc2cccc(C(F)(F)F)c2)c1 | 1
CCCN=C1NC(=O)C(CC(=O)NCCc2ccc(OC)c(OC)c2)S1 (stereo unspecified) | 0.9
COc1ccc(-c2csc(-c3cccs3)n2)cc1OC | 0.8
Cc1ccc(NC2=C(Cl)C(=O)OC2OC(=O)c2ccccc2C)cc1 (stereo unspecified) | 0.9
C=CCNCCCCOc1ccccc1 | 1.1
NC(N)=N/N=C/c1ccc(Cl)c([N+](=O)[O-])c1 | 1
C/C(=N\NC(=O)CNC(=O)C(c1ccccc1)c1ccccc1)c1ccc(C)cc1 | 0.9
COc1ccc(CCNC(=O)CSc2nc3[nH]ncc3c(=O)n2-c2cccc(C(F)(F)F)c2)cc1OC | 0.9
COc1ccc(/C=C(\C#N)C(=O)NCCCn2ccnc2)cc1 | 1
O=C(Nc1ccc(Cl)cn1)c1ccc2c(c1)OCCO2 | 1
Cn1c(SCC(=O)Nc2ccc(Br)cc2F)nnc1-c1ccco1 | 0.9
CCC1S/C(=N/N=C/c2ccco2)NC1=O (stereo unspecified) | 0.9
CN(C)S(=O)(=O)c1ccc(N2CCCC2=O)c([N+](=O)[O-])c1 | 0.9
[O-][n+]1onc2c1CCc1[nH]c(-c3ccccc3)nc1-2 | 0.9
COc1cccc(-n2nc(C(=O)N3CCN(Cc4ccccc4)CC3)c3ccccc3c2=O)c1 | 0.8
O=C(NNC(=S)Nc1ccccc1)c1cccc(S(=O)(=O)N2CCOCC2)c1 | 0.9
CN1CCNC(=O)C1CC(=O)N1CC=C(c2ccc(F)cc2)CC1 (stereo unspecified) | 0.9
Cc1cc(NS(=O)(=O)c2ccc(NC(=O)c3cccc(OC(F)F)c3)cc2)nc(C)n1 | 1
CCn1c(COc2c(C)cccc2C)nnc1SCc1nc2ccccc2c(=O)[nH]1 | 0.7
COc1cc(C(=S)NCc2ccccc2)cc(Br)c1O | 1

SMILES | activation factor
C#CCOCCOCCOCCNc1nc(N2CCN(C(=O)[C@H](CCCCN)n3cc([C@@H](N)C(C)CC)nn3)CC2)nc(N2CCN(C(=O)[C@H](Cc3ccc(O)cc3)n3cc([C@@H](N)C(C)CC)nn3)CC2)n1 (stereo partly specified) | 1.7
Cc1ccccc1C(CC(=O)c1cccs1)C(C#N)C#N (stereo unspecified) | 0.9
CCOc1ccc(N2C(=O)CN(c3cccc4ccccc34)C2=S)cc1 | 1
O=c1[nH]c2cccnc2n(CCNc2ncc(C(F)(F)F)cc2Cl)c1=O | 0.8
Cc1ccc(NC(=O)OCCNC(=O)c2ccncc2)cc1 | 1
Oc1c(Br)cccc1/C=N/Nc1c(F)c(F)c(F)c(F)c1F | 1
O=C1CC(=O)Nc2cc(S(=O)(=O)N3CCN(c4cccc(C(F)(F)F)c4)CC3)ccc2N1 | 1
NC(=O)C[C@@H]1NC(=O)CNC(=O)c2cc([N+](=O)[O-])cc(I)c2NCCC(C(N)=O)NC1=O (stereo partly specified) | 1.1
CC1CN(S(=O)(=O)c2ccc(C(=O)NN3CCN(C)CC3)cc2)CC(C)O1 (stereo unspecified) | 0.9
NS(=O)(=O)c1ccc(NC(=S)NNC(=O)c2cccs2)cc1 | 0.8
CC1=C[C@H]2Cc3cc(C)cc(C)c3S(=O)(=O)[C@@H]2C=C1 | 0.9
CNc1[nH]ncc1[N+](=O)[O-] | 1
Cc1cc(Cl)ccc1NC(=S)NCCCN1CCCC1=O | 1
CC(C)=CCCC1(C)C=Cc2c(ccc3c2[nH]c2cc(O)c(C)cc23)O1 (stereo unspecified) | 0.8
CCO[C@H]1OC(C(=O)NCc2ccccc2)=C[C@@H](c2coc3ccccc3c2=O)[C@@H]1CCCO | 0.8
Nc1[nH]c(=S)nc2nc(-c3ccccc3)c(-c3ccccc3)nc12 | 0.8
Cn1c(=O)cc(OCC(=O)N2CCN(c3ccccc3F)CC2)c2ccccc21 | 0.9
C/C=C/c1ccc(OCCCCN2CCC(C)CC2)c(OC)c1 | 1
CCC(C)N(C(=O)COC(=O)C1C(C(=O)OC)=C(C)NC(C)=C1C(=O)OC)C1CCS(=O)(=O)C1 (stereo unspecified) | 0.9
CCn1c(SCC(=O)Nc2ccc(C)cc2)nc2nc3c(cc2c1=O)CCCC3 | 0.9
CCOc1ccc(OCc2cccc(C(=O)N(CC)CC)c2)cc1 | 0.8
Cc1cc(C)cc(OCC(=O)NNC(=O)CCN2C(=O)c3ccccc3C2=O)c1 | 0.9
CCOc1ccc(C(=O)NC(=S)Nc2ccc(N3CCOCC3)c(Cl)c2)cc1[N+](=O)[O-] | 0.8
